Data on 13 compounds can be found in ChEMBL document CHEMBL4706762, “Massively Parallel Optimization of the Linker Domain in Small Molecule Dimers Targeting a Toxic r(CUG) Repeat Expansion” (ACS Med Chem Lett, 2021).

The source made the active and inactive calls. No cut-off for these calls is given here.

Data set [1] is described as follows: Drug localization in nucleus of DM1-patient derived myotubes at 5 uM measured after 24 hrs by live-cell fluorescence microscopy. The format is ADME, subcellular. The conditions noted are these: human, myotube. In a few lines: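 DM1 patient myotubes bearing 1300 r(CUG) repeats given 5 μM agent; subcellular localization followed via intrinsic fluorescence of the H RNA-binding modules.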

Data set [2] has as its system r(CUG) repeat expansion. As to the kind of experiment: Binding affinity to r(CUG)exp RNA repeat in DM1-patient derived myotubes assessed as improvement in MBNL1 exon 5 splicing defect at 0.2 uM measured after 48 hrs by RT-qPCR analysis relative to control. The conditions noted are these: Homo sapiens, Myotube. In a few lines:
(§1)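 DM1 patient-derived myotubes (1300 r(CUG) repeats) treated 48 h, then MBNL1 exon 5 splicing rescue measured. Single-dose screens at 5 μM or 1 μM, where 1 μM was used if 5 μM altered morphology, n = 3. Dose–response also run, n = 6. SD shown; one-way ANOVA.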

A short description of data set [3]: Cytotoxicity against DM1-patient derived myotubes assessed as change in cellular morphology at 5 uM measured after 48 hrs. The conditions noted are these: human, myotube. In a few lines: (§2)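 Cell morphology of DM1 patient-derived myotubes inspected during 48 h splicing treatment at 5 μM; agents altering morphology were re-tested at 1 μM.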
Data set [4] concerns r(CUG) repeat expansion. As to the kind of experiment: Binding affinity to r(CUG)exp RNA repeat in DM1-patient derived myotubes assessed as improvement in MBNL1 exon 5 splicing defect at 1 uM measured after 48 hrs by RT-qPCR analysis relative to control. Particulars: Homo sapiens, Myotube. A digest of the protocol:
as §1

Data set [5] deals with r(CUG) repeat expansion. As to the kind of experiment: Binding affinity to r(CUG)exp RNA repeat in DM1-patient derived myotubes assessed as improvement in MBNL1 exon 5 splicing defect measured after 48 hrs by RT-qPCR analysis. The format is tissue-based. The conditions noted are these: Homo sapiens, Myotube, dose 0.04-1 µM.
A short description of data set [6]: Cytotoxicity against DM1-patient derived myotubes assessed as change in cellular morphology at 1 uM measured after 48 hrs. The conditions noted are these: human, myotube. In a few lines:
as §2

In data set [7] the test system is r(CUG) repeat expansion. Nature of the data set: Binding affinity to r(CUG)exp RNA repeat in DM1-patient derived myotubes assessed as improvement in MBNL1 exon 5 splicing defect at 5 uM measured after 48 hrs by RT-qPCR analysis relative to control. Particulars: Homo sapiens, Myotube. A digest of the protocol: as §1
For data set [8], the target named is r(CUG) repeat expansion. As to the kind of experiment: Binding affinity to 5'-biotinylated r(CUG)12 RNA repeat (unknown origin) assessed as disruption of r(CUG)12-His-tagged MBNL1 complex formation preincubated for 15 mins followed by MBNL1 addition and measured after 15 mins by TR-FRET assay. The format is nucleic-acid assay.
Data set [9] has as its target r(CUG) repeat expansion. Nature of the data set: Binding affinity to r(CUG)12 RNA repeat (unknown origin) measured after 10 mins by fluorescence assay. It is filed as nucleic-acid assay.
The subject of data set [10] is Myotube. Nature of the data set: Effect on MBNL1 exon 5 splicing in wild type human myotubes at 0.04 to 1 uM measured after 48 hrs by RT-qPCR analysis. It is filed as functional. Particulars: dose 0.04-1 µM.
Data set [11] relates to Myotube. Nature of the data set: Effect on DMPK transcription in DM1-patient derived myotubes at 0.04 to 1 uM measured after 48 hrs by RT-qPCR analysis. The format is functional. The conditions noted are these: Homo sapiens, dose 0.04-1 µM. A digest of the protocol:
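Transcript levels, either DMPK or r(CUG) repeat-containing mRNAs, quantified by RT-qPCR in treated DM1 myotubes; n = 6, one-way ANOVA.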

In data set [12] the test system is Myotube. As to the kind of experiment: Effect on alternative splicing of MAP4K4 exon 22a in DM1-patient derived myotubes at 0.04 to 1 uM measured after 48 hrs by RT-qPCR analysis. The format is functional. Particulars: Homo sapiens, dose 0.04-1 µM.
The next data set deals with Nucleic Acid. As to the kind of experiment: Binding affinity to r(CG)8 RNA repeat (unknown origin) measured after 10 mins by fluorescence assay. It is filed as nucleic-acid assay.
The test system of data set [13] is r(CUG) repeat expansion. Nature of the data set: Binding affinity to r(CUG)exp RNA repeat in DM1-patient derived myotubes assessed as reduction in number of r(CUG)exp-MBNL1 foci at 1 uM measured after 48 hrs by RNA fluorescence in situ hybridization assay. On the set-up: scale not given: the % may be the effect or the level left. Particulars: Homo sapiens, Myotube. In a few lines:
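Nuclear foci counted in DM1 myotubes by confocal imaging: MBNL1 by immunofluorescence, r(CUG)exp by RNA FISH. Foci per nucleus from 40 nuclei per replicate, n = 3; Student's t-test.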

For `COc1ccc(CN(CC(=O)N(CCCNC(=O)CCCOc2cccc(-c3nc4ccc(-c5nc6cc(N7CCN(C)CC7)ccc6[nH]5)cc4[nH]3)c2)CC(N)=O)C(=O)CN(Cc2cccnc2)C(=O)CN(C(=O)CN(C)C(=O)CCCOc2cccc(-c3nc4ccc(-c5nc6cc(N7CCN(C)CC7)ccc6[nH]5)cc4[nH]3)c2)C2CC2)cc1`, the Drug uptake entry in data set [1] is recorded as “Active”. Besides, the Activity was 2% in the data set with r(CUG) repeat expansion [2], “Toxic” in [3], “Dose-dependent effect” in the data set on r(CUG) repeat expansion [5] and “Non-Toxic” in data set [6]. In addition, in the data set with r(CUG) repeat expansion [4], the result was Active.
As to `CCCN(CC(=O)N(CCC)CC(=O)N(CCC)CC(=O)N(CCC)CC(=O)N(CC(N)=O)Cc1cn(CCCNC(=O)CCCOc2ccc(-c3nc4ccc(-c5nc6cc(N7CCN(C)CC7)ccc6[nH]5)cc4[nH]3)cc2)nn1)C(=O)CNCc1cn(CCCNC(=O)CCCOc2cccc(-c3nc4ccc(-c5nc6cc(N7CCN(C)CC7)ccc6[nH]5)cc4[nH]3)c2)nn1`, in the data set on r(CUG) repeat expansion [7], the Activity turned out to be 30%. Moreover, the Drug uptake result in data set [1] is “Active”. At r(CUG) repeat expansion [8], the 50% inhibitory concentration (IC50) worked out at 32200 nM. Further, in the data set on r(CUG) repeat expansion [4], the outcome was inactive. Also, the EC50 at r(CUG) repeat expansion [9] worked out at 1140 nM.
`CNCCCCN(CC(=O)N(CCCCNC)CC(=O)N(CCN)CC(=O)N(CCCNC(=O)CCCOc1cccc(-c2nc3ccc(-c4nc5cc(N6CCN(C)CC6)ccc5[nH]4)cc3[nH]2)c1)CC(N)=O)C(=O)CN(C)C(=O)CCCOc1cccc(-c2nc3ccc(-c4nc5cc(N6CCN(C)CC6)ccc5[nH]4)cc3[nH]2)c1`: the Drug uptake entry in [1] is recorded as “Active”. In addition, the values for the Activity entry in data set [3] and in data set [6] were “Toxic” and “Non-Toxic”, respectively. Moreover, the outcome in the data set with r(CUG) repeat expansion [4] was Active.
On to `COCCN(CC(=O)N(CCCNC(=O)CCCOc1cccc(-c2nc3ccc(-c4nc5cc(N6CCN(C)CC6)ccc5[nH]4)cc3[nH]2)c1)CC(N)=O)C(=O)CN(CCN)C(=O)CN(Cc1ccc(OC)cc1)C(=O)CN(CCN)C(=O)CCCOc1cccc(-c2nc3ccc(-c4nc5cc(N6CCN(C)CC6)ccc5[nH]4)cc3[nH]2)c1`, for which the Drug uptake entry in data set [1] is given as “Active”. In data set [3], the Activity result is reported as “Non-Toxic”.
For `CNCCCCN(CC(=O)N(CC(=O)N(CC(=O)N(CCO)CC(=O)N(CCCNC(=O)CCCOc1cccc(-c2nc3ccc(-c4nc5cc(N6CCN(C)CC6)ccc5[nH]4)cc3[nH]2)c1)CC(N)=O)C1CCCCC1)Cc1cccnc1)C(=O)CCCOc1cccc(-c2nc3ccc(-c4nc5cc(N6CCN(C)CC6)ccc5[nH]4)cc3[nH]2)c1` the same measures were “Active” and “Non-Toxic”.
Take `CNCCCCN(CC(=O)N(CCCNC(=O)CCCOc1cccc(-c2nc3ccc(-c4nc5cc(N6CCN(C)CC6)ccc5[nH]4)cc3[nH]2)c1)CC(N)=O)C(=O)CN(Cc1ccc(OC)cc1)C(=O)CN(CCCCNC)C(=O)CN(C(=O)CCCOc1cccc(-c2nc3ccc(-c4nc5cc(N6CCN(C)CC6)ccc5[nH]4)cc3[nH]2)c1)C1CCCCC1`: the Drug uptake result in data set [1] was “Active”. Further, the values for the Activity entry in data set [3] and in data set [6] were “Toxic” and “Non-Toxic”, respectively. Also, in the data set on r(CUG) repeat expansion [4], the result was inactive.
Take `CNCCCCN(CC(=O)N(CCN)CC(=O)N(CCCNC(=O)CCCOc1cccc(-c2nc3ccc(-c4nc5cc(N6CCN(C)CC6)ccc5[nH]4)cc3[nH]2)c1)CC(N)=O)C(=O)CN(C)C(=O)CN(CCCn1ccnc1)C(=O)CCCOc1cccc(-c2nc3ccc(-c4nc5cc(N6CCN(C)CC6)ccc5[nH]4)cc3[nH]2)c1`: the outcome in the data set on Myotube [10], with Myotube [11], in the data set on Myotube [12] and in the data set with Nucleic Acid was inactive. Also, in [1], the Drug uptake result is reported as “Active”. The Activity was 7% in the data set with r(CUG) repeat expansion [2]; “Toxic” in data set [3]; “Dose-dependent effect” in the data set with r(CUG) repeat expansion [5]; “Non-Toxic” in data set [6]; 20% in the data set on r(CUG) repeat expansion [13]. In addition, the 50% inhibitory concentration (IC50) on r(CUG) repeat expansion [8] was determined as 2800 nM. Also, in the data set with r(CUG) repeat expansion [4], the result was Active. This compound registered an EC50 on r(CUG) repeat expansion [9] of 106 nM.
Consider `CNCCCCN(CC(=O)N(CCCNC(=O)CCCOc1cccc(-c2nc3ccc(-c4nc5cc(N6CCN(C)CC6)ccc5[nH]4)cc3[nH]2)c1)CC(N)=O)C(=O)CN(CCCCNC)C(=O)CN(CCO)C(=O)CN(Cc1cccnc1)C(=O)CCCOc1cccc(-c2nc3ccc(-c4nc5cc(N6CCN(C)CC6)ccc5[nH]4)cc3[nH]2)c1`, for which the Drug uptake result in [1] is recorded as “Active”. For the same compound, in data set [3], the Activity entry is on record as “Non-Toxic”.
The matching figures for `CCCN(CC(=O)N(CCCCNC)CC(=O)N(C)CC(=O)N(CCCNC(=O)CCCOc1cccc(-c2nc3ccc(-c4nc5cc(N6CCN(C)CC6)ccc5[nH]4)cc3[nH]2)c1)CC(N)=O)C(=O)CN(CCO)C(=O)CCCOc1cccc(-c2nc3ccc(-c4nc5cc(N6CCN(C)CC6)ccc5[nH]4)cc3[nH]2)c1`: “Active” and “Non-Toxic”.
The matching figures for `CCCN(CC(=O)N(CCCNC(=O)CCCOc1cccc(-c2nc3ccc(-c4nc5cc(N6CCN(C)CC6)ccc5[nH]4)cc3[nH]2)c1)CC(N)=O)C(=O)CN(CCO)C(=O)CN(CCN)C(=O)CN(CCN1CCOCC1)C(=O)CCCOc1cccc(-c2nc3ccc(-c4nc5cc(N6CCN(C)CC6)ccc5[nH]4)cc3[nH]2)c1`: “Active” and “Non-Toxic”.
The matching figures for `CNCCCCN(CC(=O)N(CC(=O)N(CCCNC(=O)CCCOc1cccc(-c2nc3ccc(-c4nc5cc(N6CCN(C)CC6)ccc5[nH]4)cc3[nH]2)c1)CC(N)=O)C1CC1)C(=O)CN(CCOC)C(=O)CN(CCO)C(=O)CCCOc1cccc(-c2nc3ccc(-c4nc5cc(N6CCN(C)CC6)ccc5[nH]4)cc3[nH]2)c1`: “Active” and “Non-Toxic”.
Take `CNCCCCN(CC(=O)N(CCN)CC(=O)N(CCCNC(=O)CCCOc1cccc(-c2nc3ccc(-c4nc5cc(N6CCN(C)CC6)ccc5[nH]4)cc3[nH]2)c1)CC(N)=O)C(=O)CN(Cc1ccccc1)C(=O)CN(C)C(=O)CCCOc1cccc(-c2nc3ccc(-c4nc5cc(N6CCN(C)CC6)ccc5[nH]4)cc3[nH]2)c1`: the Drug uptake result in [1] is “Active”. In data set [3], the Activity entry is reported as “Non-Toxic”.
Consider `CNCCCCN(CC(=O)N(CCC(=O)N1CCCC1)CC(=O)N(CCCNC(=O)CCCOc1cccc(-c2nc3ccc(-c4nc5cc(N6CCN(C)CC6)ccc5[nH]4)cc3[nH]2)c1)CC(N)=O)C(=O)CN(CCO)C(=O)CN(CCC(=O)N1CCCC1)C(=O)CCCOc1cccc(-c2nc3ccc(-c4nc5cc(N6CCN(C)CC6)ccc5[nH]4)cc3[nH]2)c1`, for which the Drug uptake result in data set [1] is on record as “Active”. In data set [3], the Activity result is given as “Non-Toxic”.
